Experimental data from ChEMBL document CHEMBL1153560, “In vitro activities of doripenem and six comparator drugs against 423 aerobic and anaerobic bacterial isolates from infected diabetic foot wounds” (2008).

test system: Clostridium perfringens; assay: Antibacterial activity against Clostridium perfringens isolated from patient with diabetic foot infection assessed as percent resistant isolates after 44 to 48 hrs by agar dilution method; format: functional
Outline: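 Agar dilution per CLSI M11-A7. Twofold drug dilutions made on the test day and added to molten agar. Replicator-applied inoculum of 10^5 CFU/spot. Drug-free control plates inoculated before and after each drug set. Incubation at 37°C for 44 to 48 h, anaerobic chamber. MIC taken as the lowest concentration giving no growth or a marked change in growth versus controls.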

Question: How did the Activity turn out when `C[C@@H](O)[C@H]1C(=O)N2C(C(=O)O)=C(S[C@@H]3CN[C@H](C(=O)N(C)C)C3)[C@H](C)[C@H]12` [MEROPENEM] was run?
Answer: Its Activity is 0%.

Question: Which Activity does the source give for `CCC[C@@H]1C[C@@H](C(=O)N[C@@H]([C@H]2O[C@H](SC)[C@H](O)[C@@H](O)[C@H]2O)[C@H](C)Cl)N(C)C1` [CLINDAMYCIN] here?
Answer: Its Activity is 0%.

Question: `Cc1ncc([N+](=O)[O-])n1CCO` [METRONIDAZOLE] was tested. Which Activity did it give?
Answer: Its Activity is 0%.

Question: With `C[C@@H](O)[C@H]1C(=O)N2C(C(=O)O)=C(S[C@@H]3CN[C@H](CNS(N)(=O)=O)C3)[C@H](C)[C@H]12` [DORIPENEM] as the compound, how does the Activity read?
Answer: Its Activity is 0%.

Question: How did the Activity turn out when `C[C@@H](O)[C@H]1C(=O)N2C(C(=O)O)=C(SCCNC=N)C[C@H]12` [IMIPENEM ANHYDROUS] was run?
Answer: Its Activity is 0%.

Question: Which Activity does the source give for `C[C@@H](O)[C@H]1C(=O)N2C(C(=O)O)=C(S[C@@H]3CN[C@H](C(=O)Nc4cccc(C(=O)O)c4)C3)[C@H](C)[C@H]12` [ERTAPENEM] here?
Answer: Its Activity is 0%.
